# In the library only some 3.3% were active in any assay of this set; here they are far more common.
# MBD2 DNA inh: inhibitors of human MBD2 binding to methylated oligonucleotide. Q9UBB5. TR-FRET. inhibition, % at 4.4 µM. hit rate 0.31% among 370,000. AID 686964; in the data active means inhibition above about 13%
# Target sequence (Q9UBB5 whole entry, looked up): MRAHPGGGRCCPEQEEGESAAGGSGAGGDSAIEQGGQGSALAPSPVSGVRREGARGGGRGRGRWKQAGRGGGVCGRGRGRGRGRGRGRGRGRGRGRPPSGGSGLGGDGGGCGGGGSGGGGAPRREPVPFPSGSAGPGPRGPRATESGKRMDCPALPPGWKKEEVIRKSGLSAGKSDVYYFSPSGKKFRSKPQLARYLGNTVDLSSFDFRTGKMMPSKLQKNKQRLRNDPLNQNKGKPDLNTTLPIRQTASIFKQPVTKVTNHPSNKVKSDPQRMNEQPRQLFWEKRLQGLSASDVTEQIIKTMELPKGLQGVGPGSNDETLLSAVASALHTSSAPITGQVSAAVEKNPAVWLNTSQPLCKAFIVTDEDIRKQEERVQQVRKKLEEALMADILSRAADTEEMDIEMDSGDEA
# SIAE inh: blocks human sialic acid acetylesterase. Q9HAT2. SIAE FP-Rh probe binding, fluorescence polarization. inhibition, % at 9.66 µM. hit rate 0.69% among 370,000;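 active means inhibition above a cutoff: mean of compounds within the control limits plus 3 SD of those, cut at about 17% in these data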;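 further: 0% = plate median of compound wells and 100% = probe without SIAE protein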
# LEDGF integ inh: blocks HIV-1 LEDGF/p75-dependent DNA integration. TR-FRET IN-LEDGF/p75 DNA integration, Eu/Cy5. hit rate 0.64% among 370,000. AID 743269. inhibition, % at 3.7 µM;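 active means inhibition above the screen-wide mean plus 3 SD, cut at about 13% in these data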;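 further: signal is the Cy5 over europium emission ratio at 671 and 618 nm; 0% = plate median of compound wells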
# TDP2 inh: TDP2 (human) inhibition, absorbance primary screen. recombinant TDP2, T5PNP hydrolysis, p-nitrophenol absorbance 415 nm. AID 720702. hit rate 0.34% among 370,000. inhibition, % at 12.8 µM. O95551;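 active means inhibition above the mean of all tested compounds plus 3 SD, set per campaign, cut at about 25% in these data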;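 further: 0% = DMSO with enzyme and 100% = buffer with substrate but no TDP2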
#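 test system = human TDP2 enzyme | input = TDP2 enzyme at 120 nM final | medium = 50 mM Tris-HCl pH 7.5 with Mg2+, KCl, DTT, BSA | also added = T5PNP substrate, 5 mM | times = 2 h at 37 °C | technique = epi absorbance | benchmarks = high control without enzyme, low control DMSO plus TDP2 | replication = each compound tested once, singlicate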
# PRMT1 FP inh: PRMT1 (human) inhibition, primary screen | recombinant PRMT1, activity-based probe fluorescence polarization | inhibition, % at 2.79 µM | hit rate 1.3% among 370,000 | AID 652257;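 active means inhibition above about 21% made by adding two undisclosed values, limit read from the data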
# UHRF1 binding: human UHRF1 methylated DNA binding inhibitors | UHRF1 binding to methylated oligo, TR-FRET | inhibition, % at 4.4 µM | hit rate 0.75% among 370,000 | AID 687016 | Q96T88; in the data active means inhibition above about 21%;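 further: UHRF1 SRA domain binding a hemimethylated CpG hairpin DNA probe; 0% = median of test compound wells and 100% = reference inhibitor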
# SIAE confirm: human SIAE inhibition, confirmation; hit rate 13% among 2,300; inhibition, % at 9.66 µM; SIAE FP-Rh activity-based probe, fluorescence polarization; shares compounds with SIAE inh; AID 1117263;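 active means mean inhibition of the replicates above the hit cutoff set in the primary screen, cut at about 17% in these data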;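 further: 0% = SIAE with DMSO and probe and 100% = probe without SIAE; inhibitors lower polarization as more probe stays unbound to SIAE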
# An asterisk follows results filed as active; · = not tested or not shown; + = active, no number.
SMILES,MBD2 DNA inh,SIAE inh,LEDGF integ inh,TDP2 inh,PRMT1 FP inh,UHRF1 binding,SIAE confirm
CCNC(=O)Nc1nc2ccccc2s1,-4,0,3,-1,-1,1,·
CCOC(=O)c1c(C)[nH]c(C(=O)OCC(=O)Nc2cc(C)nn2-c2ccccc2)c1C,1,18*,-1,10,-3,-1,-2
COC(=O)/C(C(C)=O)=C(/C=C/C=C/N(C)C)N(C)C,5,0,4,-7,2,4,·
O=C(OC12CCCN(C1)/C(=C/c1ccc(Cl)cc1)C2)C1CCCCC1 (stereo not drawn),5,18*,-2,4,0,1,0
C[C@H](O)[C@@H]1CN2CCc3c([nH]c4ccccc34)[C@@H]2C[C@@H]1N(C)C(=O)Nc1cccc2ccccc12,-9,22*,4,13,10,-9,-6
Cc1occc1C(=O)NNC(=S)Nc1cccc([N+](=O)[O-])c1,-1,22*,1,4,-1,1,3
CCOC(=O)c1c(C(=O)OCC)c(C)n(CCc2ccccc2)c1C,0,31*,-2,-3,-2,-1,20*
CC(C)CNC(=O)OCc1cn(Cc2cccc(Cl)c2)nn1,-2,3,2,0,-7,1,·
CCCCCCCCN1CCS(=O)(=O)N(Cc2ccc(C(F)(F)F)cc2)C(C(=O)OC)C1 (stereo not drawn),-1,-2,-1,4,1,-1,·
CC(=O)N1CCN(c2ccc(NCc3ccc(F)cc3)cc2)CC1,-2,5,8,4,5,1,·
O=C(CC[C@H]1O[C@@H](n2cnc3c(NC(=O)c4ccccc4)ncnc32)[C@H](O)[C@@H]1O)NCC(c1ccccc1)c1ccccc1,1,2,-3,2,-2,0,·
C(=C\c1ccccc1)/CSc1nnc(-c2cccnc2)o1,3,21*,-1,-1,3,2,1
CN(C(=O)COC(=O)c1ccc(Cl)c(S(=O)(=O)N2CCCCCC2)c1)C1CCS(=O)(=O)C1 (stereo not drawn),3,19*,-1,11,-3,3,3
NC(=S)N/N=C/c1ccccc1O,3,4,-3,-1,3,0,·
CCOC(=O)c1ccccc1OC(=O)CS(=O)c1ccccc1[N+](=O)[O-] (stereo not drawn),-2,10,-1,0,1,3,·
O=C(Nc1ccnn1C1CCN(C(=O)c2c(F)cccc2F)CC1)C1CC1,5,-2,-3,-4,2,3,·
Cc1ccc(/C=C/c2nc3ccccc3[nH]2)o1,-2,24*,2,-1,13,-6,-7
COC(=O)[C@]12C[C@H](CC(=O)NCC3CCCCC3)C(=O)N(Cc3ccco3)C1=C[C@H](C(C)(C)C)O[C@@H]2C,1,1,-1,-4,1,1,·
O=C(NNc1nc2c(F)cccc2s1)c1cc(=O)c2ccccc2o1,-1,18*,-6,-6,10,-2,-4
CC(C)(C)N1Cc2nnn(Cc3ccccc3)c2-c2cc(N3CCCCC3)ccc2S1(=O)=O,-7,3,-2,2,2,-1,·
CS(=O)(=O)N(CC(=O)NCCSCc1c(F)cccc1Cl)c1ccc2c(c1)OCO2,-4,18*,0,6,3,3,7
O=C1c2cccc3cccc(c23)C(=O)N1Cc1cccnc1,-4,-13,-2,-6,2,-1,·
C/C(=N\Nc1ccc(Cl)c(C(=O)O)c1)c1cccs1,2,-3,3,-23,17,17,·
CC(C)CNC(=O)C1CSCCS(=O)(=O)N1Cc1ccccc1 (stereo not drawn),1,-2,0,8,4,0,·
Cc1ccc(-n2c(SCC(=O)c3ccc(Br)cc3)nnc2-c2ccncc2)cc1,2,-4,0,5,-2,0,·
SMILES,MBD2 DNA inh,SIAE inh,LEDGF integ inh,TDP2 inh,PRMT1 FP inh,UHRF1 binding,SIAE confirm
O=C(NCC1CCCO1)c1nnc(Cc2ccc(F)cc2)o1 (stereo not drawn),-8,18*,8,-2,-4,-1,-5
COCC(=O)N(C[C@H]1[C@H](c2ccccc2)[C@@H](CO)N1C(=O)NC(C)C)C(C)C,1,2,2,-5,3,-1,·
CN(C)c1ccc(NC(=O)CSc2nnc(C3CCCCC3)n2N)cc1,1,20*,-3,12,4,-5,3
COc1ccc(/C=N/c2c(-c3ccco3)nc3ccccn23)cc1OC,-3,25*,10,5,17,-3,7
Cc1ccc(O)c(Nc2c3ccccc3nc3ccccc23)c1,-10,37*,3,-14,4,-10,-7
Clc1ccc([C@H]2OC[C@@]3(CNCC4CC4)CS[C@H](c4ccc(Cl)cc4)N23)cc1,-2,1,1,3,3,-1,·
O=C(CCNC(=O)c1ccc(Br)cc1)Nc1ncccc1O,-3,24*,1,24,-2,-3,7
O=C(Nc1ccc(Br)c2ccccc12)c1ccc2ccccc2c1O,1,26*,-4,4,11,1,-5
COc1ccc(N2C(=O)CC(Sc3nccc(C)n3)C2=O)cc1 (stereo not drawn),-3,2,0,-4,2,-1,·
CC(=NCc1cccc(Cl)c1)c1nc(-c2ccco2)oc1O,-4,21*,3,4,-1,-4,1
COc1cc(C(=O)N/N=C/c2cn(Cc3ccccc3)c3ccccc23)ccc1O,2,25*,3,-3,0,3,10
C=CCN(C(=O)[C@@H](C)[C@@H](O)c1ccc(C(C)=O)cc1)c1ccccc1,0,4,-2,-6,-1,2,·
CCOC(=O)CSC1=C(C#N)C(c2ccc(Cl)cc2)C(C(=O)OC)C(=O)N1 (stereo not drawn),-6,1,0,4,2,-1,·
O=C(O)CSCC(=O)N1CCN(S(=O)(=O)c2ccccc2)CC1,2,21*,-2,6,-3,2,-1
COc1cccc(/C=N/NC(=O)C[n+]2ccccc2)c1O,0,0,-11,-10,-2,-3,·
CC(C)OC(=O)c1c(NC(=O)C2CC=CCC2C(=O)O)sc2c1CCCCC2 (stereo not drawn),-2,4,3,-10,0,-3,·
COc1ccc(N2CCN(C(=O)c3cccc(S(=O)(=O)N4CCc5ccccc54)c3)CC2)cc1,-3,90*,6,-8,-5,0,8
CCOc1ccc(/C=C2/SC(=O)NC2=S)cc1,-1,+,0,9,13,-4,-11

# Bioassay records: PubChem, The Scripps Research Institute Molecular Screening Center
